Reference: the EternaBench riboswitch data

Tested on: MS2 coat protein
Assay: apparent Kd, MS2 coat protein; higher = weaker binding; RNA-MaP array; FMN 200 µM where present
In short: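 Stalled E. coli RNA polymerase transcribed the designs on Illumina sequencing-chip clusters. SNAP-549-labelled MS2 coat protein was titrated from 0.7 or 1.5 nM, doubling to 3 µM, without and then with constant ligand, in 100 mM Tris-HCl pH 7.5, 80 mM KCl, 4 mM MgCl2, BSA, DTT, yeast tRNA and Tween-20. Per-cluster binding curves were fitted to green signal normalised to red-channel RNA signal and control-cluster median Fmax. The apparent Kd is the median of the filtered fits.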

[1] = designed as: OFF switch for flavin mononucleotide, no ligand
[2] = ligand present: flavin mononucleotide, designed as: OFF switch for flavin mononucleotide
[3] = designed as: ON switch for flavin mononucleotide, no ligand
[4] = ligand present: flavin mononucleotide, designed as: ON switch for flavin mononucleotide

| Sequence | apparent Kd [1] [nM] | apparent Kd [2] [nM] | apparent Kd [3] [nM] | apparent Kd [4] [nM] |
| --- | --- | --- | --- | --- |
| GUUCUUCCUGUGAGGAUAUCCAUGUGUCGGUUUGUGGAGAAGGUACAUGAGGAUCACCCAUGUCACCCGCGUUA | 14.7 | 17.7 | – | – |
| AUGCGUGGCUAGGAUAUCGAGGAAUCUAGCCAGCGAGAAGGAGCCACAUGAGGAUCACCCAUGUGGUGAACCUC | 22.8 | 17.6 | – | – |
| GUUAUUUAUGUAGGAUAUGCGAGGCGAGCCUAAGCAGAAGGACAUGAGGAUCACCCAUGUAUUGCGGUUUGUGUUCAGAUCGCU | 27.3 | 84.9 | – | – |
| UUUUUGUCAGGAUAUGAGUAGUAGAACAAUAGUACUACUACUCAGAAGGGACAUGAGGAUCACCCAUGUUCCUC | 15.2 | 54.1 | – | – |
| UUACAUACAAAGUUACAUGAGGAUCACCCAUGUUUAUUGGGAAGAAGGGUAACAGUAUUACAUAUAUAGGAUAUUUCACAAAUG | – | – | 409 | 251 |
| AGUUACAUACUCAACAUGAGGAUCACCCAUGUACUCUCUUGUAAGGAUAUACAUUCGUAUUGAUAGUAGAAGGUACUAAUUAUG | – | – | 50.9 | 51.5 |
| UAUUUAAUCAUAGGAUAUAGUGUGUAAUUUGGACUAGAAGGAUGAAACAUGAGGAUCACCCAUGUGGUAAAUGGGAUACAUUCC | – | – | 73.5 | 94.5 |
| UAUAUGUCAGGAUAUUAGUUGUGUUAGAAUUUAACUUCUGCUGAGAAGGGACAUGAGGAUCACCCAUGUUCCUC | 15.9 | 21.2 | – | – |
| AGAUCACAUGAGGAUCACCCAUGUGAGGAUAUGAUACUAUGUACUUCGGUACAUAGUAUCAGAAGGCAUGUGGA | 56.7 | 109 | – | – |
| AGUGUCAUCGAGAAGGCCUCAACAUGAGGAUCACCCAUGUUGUAAAAUGGGAGGAUAUCGAUGAUACAGCUACGUUUCGUAGCA | – | – | 11.3 | 4.88 |
| UAUAUAUAGUAAGGAUAUGUAAUUAUUUUAUCAACAGAAGGUACUGACAUGAGGAUCACCCAUGUUUUAGUGUGGGCAUGUAGA | 87.9 | 111 | – | – |
| AAGAAGUGAGGAUAUACAUGAGGAUCACCCAUGUUAAGAAGAAUUUUAGAGAAAGAAGGUAGAAGGCACAAGAA | 49.5 | 47.1 | – | – |
| GAAUAUUAGCAAGGAUAUCGGCUUACUAUAACUUUAUGCCCUGGGACAUGAGGAUCACCCAUGUACGAGAAGGUGCUUACUACA | 18.9 | 29.4 | – | – |
| GUGCCUUGGGAGAAGGAUAAUAAUAAAUAAAUAAUAGGAUAUUCAUACCGGAAACGGACAUGAGGAUCACCCAUGUGGCACAAA | – | – | 413 | 125 |
| GGUCCAACAUGAGGAUAUGGCACCUUAUUGGUGCCAGAAGGCAUGUCUAUAGACAUGAGGAUCACCCAUGUAAUAAAUUGGACC | – | – | 689 | 47.8 |
| GGAUGAGCAAUAGGAUAUGCUGGGAUUGAAUGGGUAGAAGGAUUUCUAGUGGGAAAGACAUGAGGAUCACCCAUGUCGCGGCCC | – | – | 23.8 | 25.3 |
| CUGCUGAAGCUUUGCUUUAGUCGUACAUGAGGAUCACCCAUGUAGGAUAUGGUAGGCUUUGCUUACUAGAAGGAUAGAGUGGUC | 52.6 | 27.6 | – | – |
| AAAAAACAUGAGGAUCACCCAUGUGAGGAUAUCAAAUAAAGGCACAUGAGAAGGCAUAUGAGAAGGCACAUGAA | 99.3 | 156 | – | – |
| ACAUGAGGAUCACCCAUGUAUUUGUAGGAUAUACACAAUUAUUUAUUACUCUAAUUAAUAUGUUUGUAGAAGGACACUGCAUGA | 11.5 | 11.9 | – | – |
| GUUUCACAUGAGGAUCACCCAUGUGAGGAUAUAGAUUUGUUAACCGUAGUUAAUAGAUCUAGAAGGCGCGUGAU | 60.7 | 66.1 | – | – |
| AUCCAGCGAGGAUAUACAUAGAUUUUUUCGUUUUGUCUCGAACAUGAGGAUCACCCAUGUAGAAGGUGCUUCAC | 82.5 | 81 | – | – |
| AGAAAACAUGAGGAUCACCCAUGUGAGGAUAUCGAUGUCCAAGUCCGGGUGCGGGACUCGAGAAGGCACUUGGG | 55.9 | 55 | – | – |
| AAUAAACUCACAGGAUAUAGCAGAGAUCGCGUGAACUUACAGGCGACGAUGCUAGAAGGGUGACCACAUGAGGAUCACCCAUGU | – | – | 673 | 120 |
| GGUCCACAUGAGGAUCACCCAUGUUAGGAUAUCUCGCCCGAGUCCAUAUGGGCCGGGCAGAGAAGGAAUGUGAA | 21 | 22.6 | – | – |
| GGAAAUUAGCAAGGAUAUCGGCUCACUAUUACUUUAUGCCCUAGGACAUGAGGAUCACCCAUGUACGAGAAGGUGCUAACUACA | 28.5 | 31.1 | – | – |
| GCAUGCUAUGUCAGGAUAUACCUGUGGAUACAUAGGUAGAAGGGACAUGAGGAUCACCCAUGUCCUAAUCAUGC | 12.8 | 14.9 | – | – |
| UACCUAUUUAUGGUAUUUCAAUAUGAGGAUAUCAUUUAUUUAUACAUGAGGAUCACCCAUGUUACUGAGAAGGCAUAUUUAAUA | – | – | 11.4 | 6.01 |
| UGGCCGGAGACAGGAUAUGUGACUGCAUAGUGCACAGAAGGGUCUACAUGAGGAUCACCCAUGUCACCGAACGCCAAACCACAA | – | – | 574 | 26.1 |

| Sequence | apparent Kd [1] [nM] | apparent Kd [2] [nM] | apparent Kd [3] [nM] | apparent Kd [4] [nM] |
| --- | --- | --- | --- | --- |
| ACCAUACAUGAGGAUCACCCAUGUUAGGAUAUGAGAGACCCACAUAGUCCUGGUAGCAUCAGAAGGAGCAGGGU | 20.6 | 23.7 | – | – |
| GAACAUGUCCGAGGAUAUCUGGAAACAUUUCCAAGAGAAGGCGGACAUGAGGAUCACCCAUGUCUCUCCUCAUCAAAUCCAAGU | 10.1 | 91.9 | – | – |
| GGAUAGGACAGAGGAUAUACGUGCUAGAGAUACUAGCGAAAUUUCCUCACAUGAGGAUCACCCAUGUAGAAGGCUGUCCUAUCG | 28.1 | 892 | – | – |
| UGAUUGAGAUUGUAGGAUAUUGGAAAAGCCACAUGAGGAUCACCCAUGUCAAAAAAAAAAAAAAACAAGAAGGGCGGUUUUAGUUA | – | – | 72.9 | 61.8 |
| AAAAAACAUGAGGAUCACCCAUGUGAGGAUAUGCUAAAAAAAAAAAAAAAAAAAAAAUGCAGAAGGUACAAAAA | 75.9 | 72.8 | – | – |
| AGUUAUUCAGGAUAUGGUGUGUUAUACAUGAGGAUCACCCAUGUGGGUCCUGGUUAGGCCUCAGAAGGGAAUGUUA | 703 | 534 | – | – |
| UCAGGCUUCGAGAAGGACAUGAAUCGUAGCAUUGCUACGAUGAAACAUACAUGAGGAUCACCCAUGUAGGAUAUCGGAGUCUGC | 5.14 | 5.55 | – | – |
| UCCACUACUGAGAAGGGAUACAUAUGGUUCUAGUCAGGAUAUCGAUACAGUGCAGCAUGAGGACAUGAGGAUCACCCAUGUAUU | – | – | 54.6 | 36.2 |
| AAAACAUGAGGAUCACCCAUGUAAAGAUCGGUUAAUAGAAGUGAGGAUAUACGAAGUUAAAGCUGGUAGAAGGCACUGGGUACA | – | – | 34.7 | 33.2 |
| ACUUAUGAAGGAUAUACUAGCGACAUGCGCUCAACACGCGCACAUGAGGAUCACCCAUGUAGAAGGUCAAACAU | 23.1 | 22.1 | – | – |
| UGAUCUUGUGUUAGGAUAUGCUGGUUUUUUUUUCAGCAGAAGGGACAUGAGGAUCACCCAUGUUCUCUCUUUUU | 12.8 | 17.3 | – | – |
| CGGAGACAUGAGGAUCACCCAUGUCGUCGUCACAGAGGAUAUGGGAGCGUCAGGGACGCAUCAGAAGGCUGAAAGC | – | – | 32.5 | 19.1 |
| CUGUUAUAGGUCCAGAAUUACAACAUGAGGAUCACCCAUGUGCAGGAUAUCGGGUUGAUAGGCGCCGAGAAGGGCAUAGUCACG | 64.5 | 106 | – | – |
| UCCAAACAUGAGGAUCACCCAUGUGAGGAUAUGAUACUAUGUACUUCGGUACAUAGUAUCAGAAGGCACAUCCA | 13.6 | 22.2 | – | – |
| CCGGAAAUGCAGGAUAUCGUAUCGGAAACGAUACGAGAAGGGUAUACAUGAGGAUCACCCAUGUGUCCUACCGG | 22.6 | 21.4 | – | – |
| CGGCUCGGAGAGGAUAUGCAGGCCAACGGCACUGCAGAAGGUUCAACAUGAGGAUCACCCAUGUGAUUUCAACU | 23.6 | 33.5 | – | – |
| UUUACAUUACGAGGAUAUCAAUUAUUUCAUGUAUGAGAAGGCGUUAUUUUUACUACCUUACAUGAGGAUCACCCAUGUUUCAUU | – | – | 62.8 | 27.8 |
| AAAACACAUGAGGAUCACCCAUGUGAGGAUAUGCUAUGGAAAAUAAAAAUAAAACAUAGCAGAAGGCACAAAGG | 62.5 | 152 | – | – |
| UUUGCAUUCCGAGGAUAUUCAUAUAAUAAAUAAACAUGAGGAUCACCCAUGUGGCGAAAGCCUAGGGAGAAGGCGGUUUGCUUU | – | – | 139 | 25.7 |
| UCGCUCCGUGUAGGAUAUCGUUGUAUUCUGCGGCGAGAAGGACAUGAGGAUCACCCAUGUAUGUUAUUAUCACGCGUGGCGCAA | 21 | 18.9 | – | – |
| GAAUGUCGGGUAGGAUAUGACGUGCCACGGAGGUCAGAAGGGCCGCGACAUGAGGAUCACCCAUGUACUGUAUUCCUUUUUCAA | 24.3 | 67.4 | – | – |
| ACGGAACAUGAGGAUCACCCAUGUAUCUGAGAUAAGGUCUCGCAGGAUAUUCAGAGAAGCCUAUCGGAGAAGGGUGACACCAAA | – | – | 38.4 | 15.5 |
| UAAAUGUGAGGAUAUUCGAUGAACUCGGAGACGAGUUUAUCGGAGAAGGCACAUGAGGAUCACCCAUGUUCCUU | 22.3 | 225 | – | – |
| GUAAAACAAACUAACAUGAGGAUCACCCAUGUGAGGAGGCUCAGAAGGGCGUGGAAAAUUUCCUCGCAGGAUAUGAACCUCAUU | – | – | 70.8 | 9.66 |
| AGUGUCAUUUAGAAGGCCUCAUGACAUGAGGAUCACCCAUGUUAUCAUGGGAGGAUAUGGAUGAUAUAGCUACGUUUCGUAGCA | – | – | 233 | 78.2 |
| ACAUGAGGAUCACCCAUGUUAUCAGGGACUUCAAUUAUUUCUAGAAGGCUGUUUACUUGUUAGUCAGAGGAUAUAGAAUUAAAU | 14.5 | 15.9 | – | – |
| UUGCCUCAGAACAUGAGGAUCACCCAUGUGCUGCGGGCAACGUAGGAUAUGAUGGCGUGACGCCAUCAGAAGGAUGAUGGUACC | – | – | 5.92 | 6.15 |
